Data on 14 compounds can be found in PubChem BioAssay.

A word on the inhibition: it is the change of the read-out against control, counted positive when it falls.

A short description of test [1]: inhibitors of TNFa-induced NFkB p65 translocation, primary screen, imaging, HUVEC, MLSMR starter and 10KST1 sets (AID 438;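 active means inhibition above 20% together with a positive visual image hit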;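 further: compound added about 3h40 before a 20 min TNFalpha stimulation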;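 on inhibition: signal is the nuclear over cytoplasmic p65 intensity ratio per well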). Conditions: HUVEC TNFa-induced p65 nuclear translocation; cell count: measured here: nuclei count (cytotoxicity indicator), at 2.08 µM; inhibition: at 2 µM, stronger effect = higher value, 0% TNFa-plus-vehicle, 100% no-TNFa wells.
The nature of test [2]: reduction of polyQ htt aggregates in cells – imaging, exon1htt(103Q)mCFP cells, high-content imaging, primary screen (AID 483;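 active means visual image review flags a hit and inhibition of aggregation exceeds 20%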;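 further: compound exposure lasted 3 days before fixation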;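 on nuclei count: percent of the per-plate median nuclei count of sample wells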). Conditions: exon1htt(103Q)mCFP cell line, aggregate imaging, at 2 µM; inhibition of aggregation: stronger effect = higher value; nuclei count: measured here: cell count, toxicity.
Test [3] can be described thus: endothelial E-selectin expression blockers – imaging, HUVEC, immunofluorescence, MLSMR starter and 10KST1 sets, primary screen (AID 487).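 On inhibition: signal is fraction of cell area covered by stained E-selectin grains.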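 On nuclei count: 100% = median nuclei count of all wells on the same plate.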 As to conditions: HUVEC TNFalpha-induced E-selectin immunofluorescence imaging, at 2 µM; inhibition: stronger effect = higher value; nuclei count: measured here: cell number, toxicity.
Test [4] concerns the target Voltage-gated potassium channel subunit beta-2 (Rattus norvegicus) (UniProt P62483). In words: inhibitors of rat Kvbeta2 reductase activity – biochemical, NADPH fluorescence, primary screen (AID 622;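 active means fluorescence slope higher than the sample average by over 3 SD, cut at about -0.22 in these data, passing the limit was not always enough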;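 further: slope of raw intensity against log time taken from 70 to 1610 s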). Conditions: recombinant KvBeta, 4-cyanobenzaldehyde reduction, at 10 µM, stronger effect = higher value.
The target is the same in test [5]. In words: enhancers of rat Kvbeta2 NADPH turnover – biochemical, NADPH fluorescence, primary screen (AID 623;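 active means NADPH fluorescence slope more negative than the mean of all samples by about 3 SD, 99.7% confidence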;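 further: fluorescence intensity change per second fitted from 20 to 320 s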). As to conditions: Recombinant KvBeta, NADPH fluorescence decrease slope, 10 min; at 10 µM; stronger effect = lower value.
Test [6] has as its target Muscarinic acetylcholine receptor M4 (Homo sapiens) (UniProt P08173). Briefly: M4-linked GIRK flux change, two-sided – cell-based, HEK293 M4/GIRK, thallium flux, BTC-AM, M4 allosteric agonist project, primary screen (AID 625;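 active means fluorescence slope after compound addition differing from the mean of all tested samples at 99.7% confidence, mostly higher but some lower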;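 further: thallium influx through GIRK channels coupled to M4 in HEK293 cells with BTC-AM dye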). As to conditions: at 10 µM, actives lie on both sides. In a few lines: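 assay system = HEK293 cells with M4 receptor and GIRK channels | medium = pH 7.3 thallium assay buffer | doses = 10 µM final, single point | timing = cells overnight at 37 °C, BTC-AM loading 1 h, reads 2 min total | signal = BTC-AM fluorescence, 1 Hz kinetic reads | read-out = post-addition slope, 15–24 s, of baseline-normalized fluorescence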

A short description of test [7]: blockers of RIG-like receptor reporter activation – cell-based, Sendai virus stimulus, luciferase, 10K MLSCN set, TLR/RLR signaling modifier project, primary screen (AID 602276;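 active means inhibition at or above 50% at 10 µM; inactive means inhibition below 50%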;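 further: firefly luciferase from ISG56 promoter only with Renilla not read in this screen; 0% = Sendai virus plus DMSO and 100% = medium plus DMSO without virus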). As to conditions: HEK293 RL24 IRF3 luciferase reporter, at 10 µM, stronger effect = higher value. (Reporter assays use an easily measured gene product as a stand-in for the process of interest.)
Test [8] can be described thus: TLR3 IRF3 reporter activation blockers – cell-based, poly I:C stimulus, luciferase, 10K MLSCN set, primary screen (AID 602277;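 active means inhibition of the reporter signal at or above 50%; inactive means inhibition below 50%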). Conditions: HEK293-TLR3 RL24 IRF3 luciferase reporter, at 10 µM, stronger effect = higher value.

Activity calls are given as the source filed them.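 How the source made its calls, unless noted: active means visually confirmed hit in the image check and inhibition above 20%; inconclusive means visually confirmed hit but inhibition not above 20%; inactive means no visual hit in the image check.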

Voltage-gated potassium channel subunit beta-2 (Rattus norvegicus), sequence (P62483 whole entry, looked up): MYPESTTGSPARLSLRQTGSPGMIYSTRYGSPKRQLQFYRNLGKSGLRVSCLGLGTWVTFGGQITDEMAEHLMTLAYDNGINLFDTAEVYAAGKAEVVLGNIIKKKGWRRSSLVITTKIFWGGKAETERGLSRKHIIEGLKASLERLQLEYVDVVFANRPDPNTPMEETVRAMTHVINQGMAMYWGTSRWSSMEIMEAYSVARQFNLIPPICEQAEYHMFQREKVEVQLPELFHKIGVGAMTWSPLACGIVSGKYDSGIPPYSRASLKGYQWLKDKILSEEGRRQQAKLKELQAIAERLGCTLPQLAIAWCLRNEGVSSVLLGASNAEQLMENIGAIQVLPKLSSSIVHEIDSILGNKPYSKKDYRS
Muscarinic acetylcholine receptor M4 (Homo sapiens), sequence (P08173 whole entry, looked up): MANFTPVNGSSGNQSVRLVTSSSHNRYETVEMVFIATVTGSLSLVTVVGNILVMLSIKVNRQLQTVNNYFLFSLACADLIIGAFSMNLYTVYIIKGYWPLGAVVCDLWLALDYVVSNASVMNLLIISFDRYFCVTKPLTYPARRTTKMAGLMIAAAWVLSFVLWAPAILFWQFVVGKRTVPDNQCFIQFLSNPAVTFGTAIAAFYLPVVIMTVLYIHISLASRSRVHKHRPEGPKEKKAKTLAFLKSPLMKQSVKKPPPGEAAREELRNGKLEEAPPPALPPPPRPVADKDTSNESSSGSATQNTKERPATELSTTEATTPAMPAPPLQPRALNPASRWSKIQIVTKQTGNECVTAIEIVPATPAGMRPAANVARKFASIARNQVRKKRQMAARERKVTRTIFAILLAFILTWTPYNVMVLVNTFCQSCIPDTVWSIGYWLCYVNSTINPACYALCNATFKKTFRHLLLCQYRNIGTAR

Regarding `Cc1cc(=O)n2[nH]c(COc3ccccc3)nc2n1`, the cell count in test [1] is 203. In addition, the inhibition in test [1] was -7.9% (inactive); in test [3], -85.5% (inactive); in test [7], 6.61% (inactive); in test [8], 14.8% (inactive). Also, the inhibition of aggregation in test [2] is 31.3% (inactive). In addition, the nuclei count is 101% in test [2] and 91.6% in test [3]. In addition, the fluorescence slope in test [4] was -0.531 (inactive); in test [6], 0.00471 (inactive). In addition, the NADPH fluorescence slope in test [5] is -4.3e-05 (inactive).

For the compound `CCOc1cc(S(=O)(=O)NCc2ccccn2)c(C)cc1C`, the cell count in test [1] was found to be 412. For the same compound, the inhibition in test [1] was -15.9% (inactive); in test [3] it was -20% (inactive); in test [7], 8.05% (inactive); in test [8] it was 20.9% (inactive). For the same compound, the inhibition of aggregation in test [2] is -0.5% (inactive). In addition, the nuclei count in test [2] was determined as 112%; in test [3], 68.1%. The values for the fluorescence slope in test [4] and in test [6] were -0.44 (inactive) and 0.0075 (inactive), respectively. In test [5], the NADPH fluorescence slope was -3.9e-05 (inactive).

In the case of `Cc1ccc(C(=O)NC2CC3CCCC(C2)N3C(=O)NC2CCCCC2)cc1` (centres undefined), in test [1], the cell count is 391. Also, the inhibition is -5% (inactive) in test [1], -32.5% (inactive) in test [3], -0.377% (inactive) in test [7] and 9.12% (inactive) in test [8]. Further, the inhibition of aggregation in test [2] is 0.8% (inactive). Further, the nuclei count worked out at 98.7% in test [2] and 80.8% in test [3]. Besides, the fluorescence slope in test [4] is -0.559 (inactive); in test [6] it was 0.00417 (inactive). Also, in test [5], the NADPH fluorescence slope is 5.4e-08 (inactive).

For the compound `CN(C)S(=O)(=O)c1ccc(C(=O)Nc2ccccc2C(=O)O)cc1`, the cell count in test [1] was 487. Moreover, the inhibition in test [1] was -8.9% (inactive); in test [3], -1.2% (inactive); in test [7], 2.15% (inactive); in test [8], 46.7% (inactive). Moreover, in test [2], the inhibition of aggregation is 13.1% (inactive). For the same compound, the nuclei count in test [2] is 83%; in test [3], 78%. Also, the values for the fluorescence slope in test [4] and in test [6] were -0.52 (inactive) and 0.00545 (inactive), respectively. Moreover, the NADPH fluorescence slope in test [5] was -3.3e-05 (inactive).

In the case of `CC1Oc2ccccc2N(CC(=O)N(Cc2ccccc2)Cc2ccccn2)C1=O` (centres undefined), in test [1], the cell count turned out to be 640. In addition, the inhibition is -12.1% (inactive) in test [1], 81.9% (active) in test [3], -6.61% (inactive) in test [7] and -7.77% (inactive) in test [8]. In test [2], the inhibition of aggregation is -1.2% (inactive). The nuclei count is 106% in test [2] and 112% in test [3]. Moreover, the figures for the fluorescence slope in test [4] and in test [6] were -0.297 (inactive) and 0.00604 (inactive), respectively. Besides, the NADPH fluorescence slope in test [5] was -8.9e-06 (inactive).

On to `CCOC(=O)c1[nH]c(C)c(C(=O)Nc2ccccc2F)c1C`, for which, in test [1], the cell count worked out at 637. Also, the inhibition in test [1] is -9.7% (inactive); in test [3], 11.3% (inactive); in test [7] it was 27.9% (inactive); in test [8], -0.299% (inactive). Also, in test [2], the inhibition of aggregation was -35.4% (inactive). The nuclei count in test [2] is 48.5%; in test [3] it was 94.5%. The fluorescence slope is -0.435 (inactive) in test [4] and 0.00822 (inactive) in test [6]. Further, in test [5], the NADPH fluorescence slope was 2.7e-05 (inactive).

Regarding `CC(C(=O)N1CCOCC1)N1c2cccc3cccc(c23)S1(=O)=O` (centres undefined), the cell count in test [1] came out at 341. Also, the inhibition in test [1] was -13.3% (inactive); in test [3], -31.4% (inactive); in test [7] it was 17.3% (inactive); in test [8], 20.6% (inactive). Further, in test [2], the inhibition of aggregation was 8.6% (inactive). Moreover, the nuclei count in test [2] was found to be 109%; in test [3] it was 102%. For the same compound, the results for the fluorescence slope in test [4] and in test [6] were -0.548 (inactive) and 0.00313 (inactive), respectively. For the same compound, in test [5], the NADPH fluorescence slope is -2.9e-05 (inactive).

In the case of `COC(=O)Cn1c(C)nc2c(sc3nc(C)cc(C)c32)c1=O`, in test [1], the cell count was found to be 674. The inhibition is -5% (inactive) in test [1], 16% (inactive) in test [3], -40.7% (inactive) in test [7] and -91.2% (inactive) in test [8]. In addition, in test [2], the inhibition of aggregation is 14.7% (inactive). Further, the nuclei count in test [2] is 81.2%; in test [3] it was 100%. The fluorescence slope in test [4] was -0.603 (inactive); in test [6] it was 0.00473 (inactive). In addition, the NADPH fluorescence slope in test [5] was -2e-05 (inactive).

Consider `COCCn1c(SCC(=O)Nc2nnc(C)s2)nnc1-c1c[nH]c2ccccc12`, for which the cell count in test [1] turned out to be 518. The inhibition was 7.1% (inactive) in test [1], -37.4% (inactive) in test [3], 5.93% (inactive) in test [7] and 14.2% (inactive) in test [8]. The inhibition of aggregation in test [2] is -15.6% (inactive). Besides, the nuclei count in test [2] worked out at 114%; in test [3], 113%. For the same compound, the fluorescence slope was -0.505 (inactive) in test [4] and 0.00466 (inactive) in test [6]. The NADPH fluorescence slope in test [5] is -0.00026 (inactive).

`CN(C)C(=O)CN(c1ccc(F)c(Cl)c1)S(C)(=O)=O`: the cell count in test [1] worked out at 352. In addition, the inhibition in test [1] is -2.1% (inactive); in test [3], 5.1% (inactive); in test [7], 1.05% (inactive); in test [8], 9.43% (inactive). The inhibition of aggregation in test [2] is -0.4% (inactive). For the same compound, the nuclei count came out at 104% in test [2] and 109% in test [3]. Further, the values for the fluorescence slope in test [4] and in test [6] were -0.56 (inactive) and 0.00357 (inactive), respectively. For the same compound, in test [5], the NADPH fluorescence slope is -8.3e-05 (inactive).

Turning to `CCCS(=O)(=O)N1CCCC(C(=O)N2CCC(Cc3ccccc3)CC2)C1` (centres undefined), the cell count in test [1] came to 662. In addition, the inhibition in test [1] is -11.9% (inactive); in test [3] it was -82.7% (inactive); in test [7] it was 11.3% (inactive); in test [8], 12.1% (inactive). Moreover, the inhibition of aggregation in test [2] was 5% (inactive). The nuclei count in test [2] was determined as 105%; in test [3] it was 106%. Also, the fluorescence slope in test [4] was -0.5 (inactive); in test [6], 0.00325 (inactive). In test [5], the NADPH fluorescence slope is -0.000282 (inactive).

Regarding `CCCn1c(N2CCN(CC(=O)Nc3ccc4c(c3)OCCO4)CC2)nc2ccccc21`, in test [1], the cell count was determined as 411. In addition, the inhibition in test [1] was -11% (inactive); in test [3], -98.9% (inactive); in test [7] it was 4.25% (inactive); in test [8], 20.1% (inactive). In addition, the inhibition of aggregation in test [2] was 1.8% (inactive). For the same compound, the figures for the nuclei count in test [2] and in test [3] were 103% and 74.4%, respectively. In addition, the fluorescence slope in test [4] was -0.526 (inactive); in test [6], 0.00376 (inactive). The NADPH fluorescence slope in test [5] was -0.000207 (inactive).

As to `CN(Cc1ccccc1)Cc1nc2c([nH]1)c(=O)[nH]c(=O)n2C`, the cell count in test [1] was 276. Also, the inhibition was 12.9% (inactive) in test [1], 69.5% (active) in test [3], 7.51% (inactive) in test [7] and 14.7% (inactive) in test [8]. The inhibition of aggregation in test [2] was -1.6% (inactive). Also, the values for the nuclei count in test [2] and in test [3] were 96% and 91.4%, respectively. Also, the fluorescence slope in test [4] is -0.371 (inactive); in test [6] it was 0.0061 (inactive). Also, the NADPH fluorescence slope in test [5] is -0.000115 (inactive).

As for `Cc1cc(C)nc(N2CCCC(C(=O)Nc3ccc4c(c3)OCO4)C2)n1` (centres undefined), in test [1], the cell count was found to be 563. For the same compound, the inhibition in test [1] was -19.4% (inactive); in test [3], 7.1% (inactive); in test [7], -3.52% (inactive); in test [8], -3.39% (inactive). Further, the inhibition of aggregation in test [2] was 15.3% (inactive). Also, the nuclei count was determined as 71.5% in test [2] and 95.8% in test [3]. Moreover, the figures for the fluorescence slope in test [4] and in test [6] were -0.279 (inactive) and 0.0054 (inactive), respectively. For the same compound, the NADPH fluorescence slope in test [5] is 4.9e-06 (inactive).
